ADAM17 inh: inhibits human ADAM17 | recombinant ADAM17, EDANS/DABCYL FRET peptide cleavage | P78536 | inhibition, % at 6.95 µM | 0.83% of 370,000 active | AID 720648;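 active = inhibition above the mean of compounds lying between control limits plus 3 SD, set per campaign, cut at about 8.5% in these data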;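 note: 0% = DMSO-only wells as the low control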
SKN-1 block: blocks SKN-1 activity in C. elegans; 0.49% of 360,000 active; inhibition, % at 21.8 µM; C. elegans VP596 Pgst-4::GFP/RFP ratio, acrylamide-induced, 24 h;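 active = interference check ratio from 0.5 to 1.5 plus GFP to RFP signal ratio inhibition reaching or exceeding a fixed threshold, cut at about 30% in these data, passing the limit was not always enough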
ADAM10 inh: inhibitors of human ADAM10 | 0.62% of 370,000 active | inhibition, % at 7 µM | AID 720582 | O14672 | recombinant ADAM10, EDANS/DABCYL FRET peptide cleavage, 3 h;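 active = inhibition above a per-campaign cutoff equal to the mean of compounds falling between control-based bounds plus 3 SD, cut at about 20% in these data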;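 note: 0% = DMSO wells while the 100% control is not disclosed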
Target sequence (O14672 214-748 limits assumed): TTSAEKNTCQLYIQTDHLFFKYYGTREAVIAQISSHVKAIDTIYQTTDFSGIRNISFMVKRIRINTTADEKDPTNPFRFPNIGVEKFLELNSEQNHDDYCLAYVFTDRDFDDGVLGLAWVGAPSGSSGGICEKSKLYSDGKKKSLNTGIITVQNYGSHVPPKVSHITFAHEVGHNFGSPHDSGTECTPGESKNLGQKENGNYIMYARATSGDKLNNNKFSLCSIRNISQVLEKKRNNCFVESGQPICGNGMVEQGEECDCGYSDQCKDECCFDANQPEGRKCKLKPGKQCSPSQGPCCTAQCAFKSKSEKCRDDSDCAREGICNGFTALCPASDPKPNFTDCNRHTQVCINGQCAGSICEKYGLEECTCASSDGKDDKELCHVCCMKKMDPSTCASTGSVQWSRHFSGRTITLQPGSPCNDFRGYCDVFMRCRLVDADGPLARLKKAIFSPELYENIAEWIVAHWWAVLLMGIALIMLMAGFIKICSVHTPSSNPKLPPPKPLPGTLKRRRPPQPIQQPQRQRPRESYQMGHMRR
NR3A LBD binder: modulates the human NR3A ligand-binding domain. NR3A LBD differential scanning fluorimetry, Tm shift; 0% = protein alone, 100% = glycine-bound protein. Tm shift relative to glycine control, % at 25 µM. 2.5% of 340,000 active;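 active = melting temperature shift of at least 10% of the positive control shift, at one fixed dose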
MT1-MMP act inh: blocks activation of human MT1-MMP; P50281; HT1080 RFP-PRO-GFP cells, GFP/RFP ratio fluorescence, overnight; percent of plate control window, DMSO zero; GFP/RFP ratio change, % at 20 µM; 0.061% of 360,000 active;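 active = GFP/RFP ratio change of at least 30% with cell ATP level not reduced by more than half and red fluorescence within 50% of control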
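Test system: HT1080 cells expressing an RFP-PRO-GFP fluorescent reporter construct / Compound dosing: single-point 20 µM compound, 1% DMSO / Schedule: cells overnight before dosing, compound overnight, 37 °C, 5% CO2 / Evaluation: GFP/RFP fluorescence ratio / Control set: DMSO and RFP-L50D-GFP cell wells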
MPTP inh: permeability transition pore inhibition; inhibition, % at 10 µM; isolated mouse mitochondria, Ca2+ swelling absorbance, 30 min; 1.4% of 360,000 active;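 active = inhibition of 50% or more, scaled per plate between neutral and stimulator controls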;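 note: 0% = DMSO wells given calcium and 100% = 1 mM EGTA wells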
Active calls of the source: *. Hits are enriched below; roughly 4.7% of the tested compounds scored in any of these assays.

Screening O=c1[nH]c2cccc(Cl)c2c2ccccc12 returned ADAM17 inh -7.5, SKN-1 block 11.1, ADAM10 inh -17.6, MT1-MMP act inh 1.5 and MPTP inh -1.1.
`N/C(=N\OC(=O)c1cnn(-c2ccccc2)c1C(F)(F)F)c1cc(C(F)(F)F)cc(C(F)(F)F)c1` gave ADAM17 inh -3.7, SKN-1 block 5.7, ADAM10 inh -10.3, NR3A LBD binder 6.8, MT1-MMP act inh -2.3 and MPTP inh 5.0.
`COc1cccc(NC(=O)CN(C)C(=O)CN2C(=O)NC3(CCCC3)C2=O)c1` gave ADAM17 inh -5.0, SKN-1 block 18.8, ADAM10 inh -3.8, NR3A LBD binder 14.4*, MT1-MMP act inh -4.0 and MPTP inh -3.0.
For CC(C)[C@@H](C(=O)NC1CCN(Cc2ccccc2)CC1)N1C(=O)N2CCc3c([nH]c4ccccc34)[C@@]2(C)C1=O the results were ADAM17 inh 0.8, SKN-1 block 7.1, ADAM10 inh 4.8, NR3A LBD binder 36.9*, MT1-MMP act inh 0.0 and MPTP inh -2.4.
Screening CC(C)Cn1c(SCC(=O)N2CCc3ccccc3C2)nc2cc(Cl)ccc2c1=O returned ADAM17 inh -3.1, SKN-1 block 11.7, ADAM10 inh -6.7, NR3A LBD binder 14.1*, MT1-MMP act inh -4.7 and MPTP inh 16.5.
`O=C(CN1C(=O)NC(Cc2c[nH]c3ccccc23)C1=O)Nc1ccc(Br)cc1F` (stereo not drawn) gave ADAM17 inh 2.0, SKN-1 block 5.7, ADAM10 inh 9.0, NR3A LBD binder 12.4*, MT1-MMP act inh 1.8 and MPTP inh -0.7.
For Cc1ccc(/C=N/NC(=O)c2cc(-c3ccc(C)o3)[nH]n2)cc1 the results were ADAM17 inh -1.0, SKN-1 block 12.5, ADAM10 inh 0.5, NR3A LBD binder 34.5*, MT1-MMP act inh 3.7 and MPTP inh 3.8.
`Cc1ccc(C(=O)C[n+]2ccccc2C)cc1[N+](=O)[O-]` gave ADAM17 inh 4.8, SKN-1 block 15.8, ADAM10 inh 4.8, NR3A LBD binder 0.0, MT1-MMP act inh 5.1 and MPTP inh -1.8.
`COc1ccc(Cl)cc1NC(=O)COC(=O)CNC(=O)C1CCCCC1` gave ADAM17 inh 1.4, SKN-1 block -7.7, ADAM10 inh -8.4, NR3A LBD binder 1.4, MT1-MMP act inh 2.8 and MPTP inh -0.1.
Screening COc1ccc(C(=O)OCC(=O)NC2CC2)cc1S(=O)(=O)Nc1ccc(C)cc1 returned ADAM17 inh 0.7, SKN-1 block -8.9, ADAM10 inh -9.3, NR3A LBD binder -0.3, MT1-MMP act inh -1.7 and MPTP inh 0.5.
Cc1ccc(-c2nc3ccccc3c(=O)n2-c2c(C)n(C)n(-c3ccccc3)c2=O)cc1 was read as ADAM17 inh -7.0, SKN-1 block -7.3, ADAM10 inh 1.4, NR3A LBD binder 0.9, MT1-MMP act inh 1.6 and MPTP inh 1.4.
CCn1c2ccccc2c2cc(NC(=O)CN3CCCC3)ccc21 was read as ADAM17 inh -4.1, SKN-1 block -3.4, ADAM10 inh -7.7, NR3A LBD binder -0.1, MT1-MMP act inh -1.2 and MPTP inh 24.5.
Screening CN1CCN(S(=O)(=O)c2cccc(C(=O)N(c3ccccn3)C3CCCCC3)c2)CC1 returned ADAM17 inh 0.0, SKN-1 block 7.9, ADAM10 inh 1.4, NR3A LBD binder 0.9, MT1-MMP act inh 5.4 and MPTP inh 1.3.
`CCOC(=O)c1cc(CN2CCOCC2)oc1-c1ccccc1` gave ADAM17 inh -2.1, SKN-1 block -19.5, ADAM10 inh -6.1, NR3A LBD binder 10.2*, MT1-MMP act inh -1.2 and MPTP inh -0.8.
`COc1ccc2c(c1)CC/C(=C/c1ccco1)C2=O` gave ADAM17 inh -19.8, SKN-1 block 59.6*, ADAM10 inh -77.3, NR3A LBD binder 0.7, MT1-MMP act inh 3.1 and MPTP inh 9.0.
For Cc1cc(Nc2ccc(Cl)cc2)nc(-c2ccccc2O)n1 the results were ADAM17 inh -3.3, SKN-1 block 2.6, ADAM10 inh 0.8, NR3A LBD binder 35.4*, MT1-MMP act inh -3.3 and MPTP inh 12.2.
Screening Nc1c(C(=O)Nc2ccc(F)cc2)sc2nc(-c3ccco3)ccc12 returned ADAM17 inh -42.3, SKN-1 block 44.8*, ADAM10 inh -152.9, NR3A LBD binder 5.2, MT1-MMP act inh -13.8 and MPTP inh 1.0.
`CC1CC1C(=O)OCC(=O)NNC(=O)COc1ccc(Br)cc1` (stereo not drawn) gave ADAM17 inh -0.1, SKN-1 block -5.5, ADAM10 inh -0.5, NR3A LBD binder 1.0, MT1-MMP act inh -0.2 and MPTP inh -1.7.
For Cc1cccc(C2=NN(c3ccccc3)[C@@H](C(=O)N3CCOC3=O)[C@@H]2c2ccc(Cl)cc2)c1 the results were ADAM17 inh -79.9, SKN-1 block 11.5, ADAM10 inh -289.6, NR3A LBD binder 10.6*, MT1-MMP act inh 0.4 and MPTP inh -0.9.
CC1(C)CC(=O)C2=C(C1)NC(SCC(N)=O)=C(C#N)C21CCCCC1 was read as ADAM17 inh -2.2, SKN-1 block -16.8, ADAM10 inh -10.2, NR3A LBD binder 16.4*, MT1-MMP act inh -3.6 and MPTP inh -0.5.
O=C(Nc1c2c(nn1-c1ccccc1)CS(=O)C2)c1ccco1 (stereo not drawn) was read as ADAM17 inh -0.7, SKN-1 block -14.9, ADAM10 inh -8.9, NR3A LBD binder 17.2*, MT1-MMP act inh -3.0 and MPTP inh -0.7.
Cc1ccc(/C=c2\s/c(=C(/C#N)C(=O)N3CCCC3)n(Cc3ccco3)c2=O)s1 was read as ADAM17 inh 1.9, SKN-1 block 21.4, ADAM10 inh 20.1*, NR3A LBD binder -0.6, MT1-MMP act inh -2.9 and MPTP inh 4.2.
For CCn1cc(S(=O)(=O)NCCc2ccc(F)cc2)cn1 the results were ADAM17 inh 2.0, SKN-1 block -7.1, ADAM10 inh 3.8, NR3A LBD binder -0.9, MT1-MMP act inh -2.4 and MPTP inh 0.5.
Screening Nc1ccc2c(O)cc(S(=O)(=O)O)cc2c1 returned ADAM17 inh -35.5, SKN-1 block 11.1, ADAM10 inh -141.2, NR3A LBD binder 3.4, MT1-MMP act inh -5.9 and MPTP inh -1.0.
Screening Cc1nc(Nc2ccc(S(N)(=O)=O)cc2)sc1C(=O)Nc1ccccc1 returned ADAM17 inh -0.8, SKN-1 block 9.1, ADAM10 inh -2.7, NR3A LBD binder 32.5*, MT1-MMP act inh -1.1 and MPTP inh -1.3.
COc1c(C(=O)NNC(=O)c2ccccc2)csc1Br was read as ADAM17 inh -1.2, SKN-1 block -4.9, ADAM10 inh 2.4, NR3A LBD binder 12.5*, MT1-MMP act inh 0.5 and MPTP inh 0.6.
Screening CCn1ncc(CNC(=O)CCCSc2nc(-c3ccco3)cc(C(F)(F)F)n2)c1C returned ADAM17 inh -0.1, SKN-1 block 0.7, ADAM10 inh -0.3, NR3A LBD binder 0.7, MT1-MMP act inh -8.6 and MPTP inh 4.7.
For CC(C)(C)c1cc(C(=O)NNC(=O)Nc2ccccc2)n(Cc2ccccc2)n1 the results were ADAM17 inh 3.5, SKN-1 block -1.6, ADAM10 inh 6.0, NR3A LBD binder -1.9, MT1-MMP act inh 0.0 and MPTP inh 16.9.

Screens (PubChem)
